Here are results for three compounds from article PMC11696124 (Nature Communications, 2025).

Numbering of substitutions follows the chain as printed.

Data set [1] in a line: Human Clint. It counts as in vitro ADME. As to conditions: hepatocytes.
Data set [2] can be described thus: Rat Clint. It counts as in vitro ADME. As to conditions: hepatocytes.
In data set [3] the target is T1, APOL1 G2 (Homo sapiens, UniProt O14791, DEL388-389/M228I/R255K, cells depend on it).
T1 sequence (O14791 with tags, fused parts or gaps M228I/R255K/DEL388-389): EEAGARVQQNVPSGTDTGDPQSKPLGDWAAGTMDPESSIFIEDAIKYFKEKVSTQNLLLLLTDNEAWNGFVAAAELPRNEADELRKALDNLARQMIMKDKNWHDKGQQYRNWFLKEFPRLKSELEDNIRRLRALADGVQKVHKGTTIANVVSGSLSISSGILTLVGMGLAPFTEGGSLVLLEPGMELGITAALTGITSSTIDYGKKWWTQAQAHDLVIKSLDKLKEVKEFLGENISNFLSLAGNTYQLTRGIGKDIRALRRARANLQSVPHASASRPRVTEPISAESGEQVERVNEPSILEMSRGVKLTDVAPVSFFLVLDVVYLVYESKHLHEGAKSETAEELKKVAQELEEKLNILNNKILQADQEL
Description: HEK cell rescue. It counts as cell-based. As to conditions: read-out: APOL1 G2 HEK Cell Rescue EC50; HEK293 APOL1 G2; replicates in brackets.

The nature of data set [4]: LogD7.4. As to conditions: pH 7.4. It counts as physicochemical.
The target of data set [5] is T2, recombinant APOL1 G2 (Homo sapiens, UniProt O14791, DEL388-389).
T2 sequence (O14791 with tags, fused parts or gaps DEL388-389): T1 sequence (O14791 with tags, fused parts or gaps M228I/R255K/DEL388-389) with I201M, K228R
Description: Trypanosome. It counts as cell-based. The method in brief: (§1)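 T. b. brucei were grown in modified HMI-9, then plated at 120,000 parasites/well in phenol red/FBS-free medium with Serum Plus, test compound and recombinant APOL1. APOL1 was at a final level killing about 90% of parasites. After 16 h at 37 °C, alamarBlue was added for 2.5 h, read at ex/em 555/585, in duplicate, and fitted to dose–response curves. Experimental replicates: G0 n=1, G1 n=4, G2 n=1.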

For data set [6], the target named is T3, recombinant APOL1 G0 (Homo sapiens, UniProt O14791).
T3 sequence (O14791 28-398): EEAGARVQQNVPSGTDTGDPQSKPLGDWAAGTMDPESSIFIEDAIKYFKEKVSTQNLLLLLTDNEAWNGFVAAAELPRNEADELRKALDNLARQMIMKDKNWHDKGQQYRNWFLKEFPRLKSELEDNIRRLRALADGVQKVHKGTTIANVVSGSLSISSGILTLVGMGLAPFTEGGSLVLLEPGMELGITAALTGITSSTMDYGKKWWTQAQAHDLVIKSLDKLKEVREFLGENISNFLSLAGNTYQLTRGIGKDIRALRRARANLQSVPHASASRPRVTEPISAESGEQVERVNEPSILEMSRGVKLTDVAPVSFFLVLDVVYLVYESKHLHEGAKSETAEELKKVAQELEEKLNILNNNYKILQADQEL
Nature of the data set: Trypanosome. It counts as cell-based. The gist of the method: as §1

The conditions of data set [7]: cited from earlier work.
For data set [8], the target named is T4, APOL1 G1 (Homo sapiens, UniProt O14791, I384M/M228I/R255K/S342G).
T4 sequence (O14791 28-398 M228I/R255K/S342G/I384M): T3 sequence (O14791 28-398) with M201I, R228K, S315G, I357M
Description: HEK cell rescue. In kind it is cell-based.

Data set [9] has as its target T5, recombinant APOL1 G1 (Homo sapiens, UniProt O14791, I384M/S342G).
T5 sequence (O14791 28-398 S342G/I384M): T3 sequence (O14791 28-398) with S315G, I357M
Description: Trypanosome. In kind it is cell-based. The gist of the method: as §1

For data set [10], the target named is T6, APOL1 G0 (Homo sapiens, UniProt O14791, M228I/R255K).
T6 sequence (O14791 28-398 M228I/R255K): T3 sequence (O14791 28-398) with M201I, R228K
Nature of the data set: HEK cell rescue. It counts as cell-based. The gist of the method: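 HEK293 tet-inducible APOL1 cells in DMEM with 2% tet-free FBS, seeded at 23,400 cells/well and induced with 50 ng/mL tet for 24 h alongside test compound. Dosing was a 10-point 3-fold series from 10 μM, in duplicate. MultiTox reagent was added for 30 min at 37 °C, reading viability (ex 400/em 486) and cytotoxicity (ex 485/em 535). The dead:live ratio was normalized to no-tet (100%) and tet-only (0%) controls before curve fitting.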

For data set [11], the system named is purified, recombinant APOL1. As to conditions: cited from earlier work.
The subject of data set [12] is APOL1 G2mc mice. As to conditions: 3 mg/kg tid; cited from earlier work.
Data set [13] concerns the target T7, APOL1 G2 (Homo sapiens, UniProt O14791, DEL388-389/M228I/R255K).
T7 sequence (O14791 with tags, fused parts or gaps M228I/R255K/DEL388-389): T1 sequence (O14791 with tags, fused parts or gaps M228I/R255K/DEL388-389)
Nature of the data set: Thallium flux assay, tet-inducible HEK293 APOL1 G2. In kind it is cell-based.

Data set [14] can be described thus: Rat pharmacokinetics. As to conditions: in vivo; for bioavailability: po.
Data set [15] has as its target T6, APOL1 G0. Description: Automated whole-cell patch clamp. It counts as cell-based. The gist of the method:
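Tet-inducible HEK293 APOL1 G0 cells, induced with 15 ng/mL tet for 16–20 h. Automated whole-cell recording used extracellular NaCl and intracellular CsF, with hole resistance 1.5–2.5 MΩ and a ramp protocol. After 5 min control recording, six test compound concentrations (100 pM–1 μM) were applied for 5 min each. Peak outward current was normalized to control and fitted to a four-parameter variable-slope curve; 8 cells.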

Data set [16] concerns the target T4, APOL1 G1. Description: Thallium flux assay, tet-inducible HEK293 APOL1 G1. It counts as cell-based.
Data set [17] addresses T7, APOL1 G2. Nature of the data set: Automated whole-cell patch clamp. It counts as cell-based.
The target in data set [18] is T4, APOL1 G1. Nature of the data set: Automated whole-cell patch clamp. It counts as cell-based.
Data set [19] relates to APOL1 G2sc mice. Description: Kidney histopathology and nephrin immunohistochemistry. It counts as in vivo, mouse. As to conditions: IFNγ plasmid, 30 mg/kg bid. The gist of the method:
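FVB homozygous APOL1 G2 single-copy mice received a hydrodynamic tail-vein injection of 0.3 μg CpG-free murine IFNγ plasmid in saline (volume 10% of body weight). Groups were balanced by day-5 UACR; vehicle or test compound bid started on day 6. The left kidney was formalin-fixed and cut into 3 µm FFPE sections. Nephrin IHC used CC1 retrieval (95 °C, 64 min), antibody 1:1000 for 1 h, and DAB. AI scoring of all glomeruli in one section gave the H-score.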

Data set [20] concerns APOL1 G2sc mice. Description: Therapeutic IFNγ plasmid model in APOL1 G2 single copy mice, UACR. It counts as in vivo, mouse. As to conditions: 30 mg/kg bid from day 6, vs vehicle. The gist of the method: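 Homozygous APOL1 G2 single-copy transgenic mice of both sexes. Proteinuria was induced by a single hydrodynamic tail-vein injection of a CpG-free plasmid encoding murine IFNγ, 0.3 μg total in saline at 10% body weight, given over about 5–10 s. Mice were allocated by day-5 UACR to give matched group means (n = 12 vehicle, 11 treated). Serum IFNγ was measured by immunoassay on days 1, 5, 9 and 14.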

For data set [21], the system named is APOL1 G2mc mice. Description: Prophylactic IFNγ-induced proteinuria model in APOL1 G2 multicopy mice. It counts as in vivo, mouse. As to conditions: 30 mg/kg bid.

For orientation: hepatocyte CLint means the capacity of the preparation to metabolise the compound, expressed as a volume cleared per time. Low readings indicate slow turnover, high ones rapid turnover. Usually EC50 stands for the concentration that produces a half-maximal response. By logD is commonly meant lipophilicity at a set pH, counting ionised and neutral species. A low value points to a more hydrophilic compound. As usually defined, the IC50 is the concentration at which inhibition is half-maximal. Read a high IC50 as weaker potency in that assay. The term Vd denotes a proportionality between amount in the body and measured concentration, not a real space. A lower Vd goes with confinement near the circulation. For orientation: clearance means a measure of how efficiently the substance is removed, as volume per time. A low value points to inefficient removal. Broadly, the half-life is the time needed for the level to fall by half in the phase considered. Low values mean fast loss, high ones slow loss. The bioavailability is dose-corrected exposure relative to a reference, in per cent. A lower bioavailability goes with little systemic uptake. `O=C(CCc1c(-c2ccc(F)cc2)[nH]c2c(F)cc(F)cc12)N[C@@H]1C(=O)NC[C@H]1O` [VX-147, 3-[5,7-difluoro-2-(4-fluorophenyl)-1H-indol-3-yl]-N-[(3S,4 R)-4-hydroxy-2-oxo-pyrrolidin-3-yl] propanamide]: the figures for the hepatocyte CLint in data set [1] and in data set [2] were under 2.5 µL/min/1e6 cells and 4.7 µL/min/1e6 cells, respectively. Further, the EC50 in data set [3] was 2.2 nM; in data set [5], 1.2 nM; in [6], 2 nM; in [8] it was 2 nM; in [9] it was 2.1 nM; in [10], 4.3 nM. This compound came in with a logD in data set [4] of 2.7. In addition, in [7] (13-week clinical trial, patients with two APOL1 risk alleles and proteinuric non-diabetic kidney disease), the reduction in proteinuria was 47.6%. The glomerular filtration rate result in [7] (13-week study in 16 individuals) is “stable”. Besides, the “binding to purified, recombinant APOL1” value in [11] is “bind directly”. Also, the “APOL1-dependent proteinuria, prophylactic treatment” value in data set [12] is reported as “reduced APOL1-dependent proteinuria”. The IC50 was 1.2 nM in [13]; 2.3 nM in [15]; 2 nM in [16]; 1.1 nM in data set [17]; 1.3 nM in [18]. In data set [14], this compound returned a volume of distribution (Vd) of 0.9 L/kg. Also, the clearance in data set [14] amounted to 4.8 mL/min/kg. Besides, in data set [14], the half-life was 150 min. Moreover, in [14], the bioavailability is 57%.

In data set [1], `Cc1cc(F)cc2c(CCC(=O)N[C@@H]3C(=O)NC[C@H]3O)c(-c3ccc(F)cc3)[nH]c12` [Compound 3, 3-[5-fluoro-2-(4-fluorophenyl)-7-methyl-1H-indol-3-yl]-N-[(3S,4 R)-4-hydroxy-2-oxo-pyrrolidin-3-yl]propanamide] registered a hepatocyte CLint of 6.3 µL/min/1e6 cells. For the same compound, the hepatocyte CLint in data set [2] was 5.1 µL/min/1e6 cells. Further, in data set [3], the EC50 is 10 nM. In addition, in data set [19], the “microscopic evaluation of kidney tissues” value is “no microscopic abnormalities or nephrin loss were noted” and the “nephrin H-scores versus no IFNγ control” value is “comparable”. For the same compound, in data set [4], the logD was found to be 2.7. For the same compound, in [20], the “Percent reduction in UACR AUC Day 6-14” value was 97%. Moreover, the EC50 in data set [8] was 3.6 nM. Moreover, in data set [21], the “APOL1-mediated proteinuria, prophylactic treatment” value was “able to prevent APOL1-mediated proteinuria”. This compound yielded an IC50 in data set [13] of 5.4 nM. In [14], this compound gave a Vd of 1.4 L/kg, a clearance of 6 mL/min/kg, a half-life of 252 min and a bioavailability of 28%. In data set [16], this compound gave an IC50 of 4.2 nM.

The compound `Cc1cc(F)cc2c(CCC(=O)N[C@H]3CCNC3=O)c(-c3ccc(F)cc3)[nH]c12` [Compound 2, 3-[5-fluoro-2-(4-fluorophenyl)-7-methyl-1H-indol-3-yl]-N-[(3S)-2-oxopyrrolidin-3-yl]propanamide] had a hepatocyte CLint in data set [1] of 15.4 µL/min/1e6 cells. The hepatocyte CLint in data set [2] stood at 8.2 µL/min/1e6 cells. Moreover, the logD in data set [4] turned out to be 2.8. The same compound showed an EC50 in data set [8] of 37 nM. In [14], this compound gave a Vd of 2.1 L/kg, a clearance of 15 mL/min/kg, a half-life of 246 min and a bioavailability of 34%. Moreover, half-maximal inhibition in data set [16] (IC50) was put at 40 nM.
